This passage reports Activity results from ChEMBL document CHEMBL1150296, “Synthesis and DNA cleaving activity of water-soluble non-conjugated thienyl tetraynes” (Bioorg Med Chem, 2008).

Experiment [1] has as its system Escherichia coli. The experiment in a line: Effect on DNA cleavage in ampicillin resistant Escherichia coli DH5alpha transformed pBluescript 2 KS+ DNA assessed as number of colonies at 1 mM after 15 hrs by transformation assay. The method in brief:
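Plasmid DNA (2.0 µg) exposed to tetrayne at 1.0 mM (final DMSO 3.0%) at 37 °C, recovered by ethanol precipitation, redissolved in water and heated 60 °C for 10 min. Heat-shock transformation of competent E. coli (DH5a or JM109) at 42 °C for 1 min, 1 h recovery in LB at 37 °C, plating on ampicillin (100 mg/L) LB agar, 37 °C for 15 h; colonies counted.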

Experiment [2] relates to Escherichia coli. The experiment is described as follows: Induction of Escherichia coli pBluescript 2 KS+ DNA cleavage assessed as linear form 3 at 1 mM by atomic force microscopy. The method in brief:
(§1)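 Plasmid exposed to tetrayne (1.0 mM, 37 °C, 6 h), ethanol-precipitated, pellet taken up in water. Sample spotted on flat mica for 1 min at room temperature, excess water blown off with air, then single DNA molecule shapes imaged by atomic force microscopy.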

Experiment [3] deals with Escherichia coli. The experiment in a line: Induction of Escherichia coli pBluescript 2 KS+ DNA cleavage assessed as increase in form 3 at 1 mM by gel electrophoresis. In a few lines: (§2)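 pBluescript II KS+ (2.0 µg) incubated overnight at 37 °C with tetrayne in 20 µL, final DMSO 3.0%. Level 1.0 mM; 0.1, 0.3, 0.6 mM also run for the dose series. DNA ethanol-precipitated, redissolved, held 60 °C 10 min then 37 °C 30 min, run on 0.7% agarose; ethidium bromide stain, UV imaging of supercoiled, nicked and linear forms.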

Experiment [4] deals with Escherichia coli. The experiment in a line: Induction of Escherichia coli pBluescript 2 KS+ DNA cleavage by gel electrophoresis. In a few lines: as §2
Experiment [5] relates to Escherichia coli. The experiment is described as follows: Induction of Escherichia coli pBluescript 2 KS+ DNA cleavage assessed as decrease in form 1 at 1 mM by gel electrophoresis. The method in brief:
as §2

Experiment [6] relates to Escherichia coli. The experiment is described as follows: Induction of Escherichia coli pBluescript 2 KS+ DNA cleavage assessed as formation of burst star shaped architecture at 1 mM by atomic force microscopy. In a few lines:
as §1

The test system of experiment [7] is Escherichia coli. The experiment is described as follows: Induction of Escherichia coli pBluescript 2 KS+ DNA cleavage assessed as increase in nicked form 2 at 1 mM by gel electrophoresis. In a few lines: as §2

The source made the active and inactive calls. The calls are words filed in the database; no cut-off is given here. Bounds are passed on as bounds.

For `CN(C)C`, the Activity in experiment [1] was above 1000.
With `COCc1ccccc1C#CC#Cc1cc(C(=O)O)sc1C(O)C#CC#CC(C)(C)C` (stereo unspecified), in experiment [1], the Activity is above 1000.
Consider `COCc1ccccc1C#CC#Cc1cc(CN(C)C)sc1C(O)C#CC#CC(C)(C)C` (stereo unspecified), for which the Activity in experiment [1] was above 1000.
Regarding `COCc1ccccc1C#CC#Cc1cc(C(=O)O)sc1C(=O)C#CC#CC(C)(C)C`, the Activity in experiment [1] was above 1000.
On to `COCc1ccccc1C#CC#Cc1cc(CN(C)C)sc1C(=O)C#CC#CC(C)(C)C`, for which the result in experiment [2], in experiment [3], in experiment [5], in experiment [6] and in experiment [7] was Active. The Activity result in experiment [4] was “Dose-dependent effect”; in experiment [1], 8.
